Data as given in ChEMBL document CHEMBL4411332, “Deciphering the Role of Intramolecular Networking in Cholic Acid-Peptide Conjugates on the Lipopolysaccharide Surface in Combating Gram-Negative Bacterial Infections” (J Med Chem, 2019).
≈ marks a conversion by molar mass, not a printed value. Calls of active or inactive are those of the source. The calls are words filed in the database; no cut-off is given here.

Legend:
[1] = tested on: Escherichia coli; test: Antibacterial activity against Escherichia coli by broth dilution assay; assay type: functional
Outline: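 MIC99 by broth-dilution assay; antibacterial and culture details are in the Supporting Information.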

[2] = tested on: Escherichia coli; test: Bactericidal activity against stationary form of Escherichia coli assessed as reduction in colony forming units by fluorescent based time-kill assay; assay type: functional, organism-based
[3] = tested on: Escherichia coli; test: Bactericidal activity against persistent form of Escherichia coli assessed as reduction in colony forming units by fluorescent based time-kill assay; assay type: functional, organism-based
[4] = tested on: Escherichia coli; test: Antibacterial activity against Escherichia coli isolate 6/23 infected in wound areas of BALB/c mouse assessed as reduction in colony forming units at 40 mg/kg dosed thrice daily for 4 days starting 6 hrs post infection and measured on day 5; assay type: functional, organism-based

Compound `CC(C)C[C@H](N)C(=O)NCC(=O)O[C@@H]1CC[C@@]2(C)[C@@H](C1)C[C@@H](OC(=O)CNC(=O)[C@@H](N)CC(C)C)[C@@H]1[C@@H]2C[C@H](OC(=O)CNC(=O)[C@@H](N)CC(C)C)[C@]2(C)[C@@H]([C@H](C)CCC(=O)OCc3ccccc3)CC[C@@H]12` has an MIC99 [1] of 8 to 128 µM (≈ 8.07 to 129 µg/mL).

Work on `C[C@H](N)C(=O)NCC(=O)O[C@@H]1CC[C@@]2(C)[C@@H](C1)C[C@@H](OC(=O)CNC(=O)[C@H](C)N)[C@@H]1[C@@H]2C[C@H](OC(=O)CNC(=O)[C@H](C)N)[C@]2(C)[C@@H]([C@H](C)CCC(=O)OCc3ccccc3)CC[C@@H]12` yielded an MIC99 [1] of 8 to 128 µM (≈ 7.06 to 113 µg/mL).

Compound `CSCC[C@H](N)C(=O)NCC(=O)O[C@@H]1CC[C@@]2(C)[C@@H](C1)C[C@@H](OC(=O)CNC(=O)[C@@H](N)CCSC)[C@@H]1[C@@H]2C[C@H](OC(=O)CNC(=O)[C@@H](N)CCSC)[C@]2(C)[C@@H]([C@H](C)CCC(=O)OCc3ccccc3)CC[C@@H]12` has an MIC99 [1] of 8 to 128 µM (≈ 8.51 to 136 µg/mL).

For `CC1(C)S[C@@H]2[C@H](NC(=O)[C@H](N)c3ccccc3)C(=O)N2[C@H]1C(=O)O`, the Activity [2] was “inactive”, the Activity [3] was “inactive” and the Activity [4] was “inactive”.

`C[C@H](CCC(=O)OCc1ccccc1)[C@H]1CC[C@H]2[C@@H]3[C@H](OC(=O)CNC(=O)CN)C[C@@H]4C[C@H](OC(=O)CNC(=O)CN)CC[C@]4(C)[C@H]3C[C@H](OC(=O)CNC(=O)CN)[C@]12C` was tested, and the MIC99 [1] was 8 to 128 µM (≈ 6.73 to 108 µg/mL).
